Assay results: ChEMBL document CHEMBL4118069, “Structure-activity relationship study and optimisation of 2-aminopyrrole-1-benzyl-4,5-diphenyl-1H-pyrrole-3-carbonitrile as a broad spectrum metallo-β-lactamase inhibitor” (Eur J Med Chem, 2017)

Assays:
[1] = tested on: Escherichia coli; assay: Growth inhibition of Escherichia coli BL21(DE3) expressing bacterial IMP1; type: organism-based; conditions: in vivo
[2] = tested on: Bacteria; assay: Inhibition of bacterial IMP1 at 10 uM using CENTA as substrate by UV/Vis multi-plate spectrophotometric method relative to control
[3] = tested on: Bacteria; assay: Competitive inhibition of bacterial IMP1 using CENTA as substrate by UV/Vis multi-plate spectrophotometric method
[4] = tested on: Bacteria; assay: Inhibition of bacterial IMP1 expressed in Escherichia coli BL21(DE3) assessed as decrease in meropenem MIC at 30 uM after overnight incubation relative to control
How it was run: (§1)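 Meropenem MICs (µg/mL) measured for E. coli BL21 cultures expressing IMP-1, CphA or AIM-1. Each strain was tested with no inhibitor (blank) and with the test compound at 30 µM. Change in sensitivity is expressed as the reduction of the meropenem MIC relative to the blank.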

[5] = tested on: Escherichia coli; assay: Growth inhibition of Escherichia coli BL21(DE3) expressing Aeromonas hydrophila CphA; type: organism-based; conditions: in vivo
[6] = target: T1, Metallo-beta-lactamase AIM-1 (Pseudomonas aeruginosa) (UniProt B5DCA0); assay: Inhibition of Pseudomonas aeruginosa AIM1 expressed in Escherichia coli BL21(DE3) assessed as decrease in meropenem MIC at 30 uM after overnight incubation relative to control; how it was run: as §1
T1 sequence (whole entry): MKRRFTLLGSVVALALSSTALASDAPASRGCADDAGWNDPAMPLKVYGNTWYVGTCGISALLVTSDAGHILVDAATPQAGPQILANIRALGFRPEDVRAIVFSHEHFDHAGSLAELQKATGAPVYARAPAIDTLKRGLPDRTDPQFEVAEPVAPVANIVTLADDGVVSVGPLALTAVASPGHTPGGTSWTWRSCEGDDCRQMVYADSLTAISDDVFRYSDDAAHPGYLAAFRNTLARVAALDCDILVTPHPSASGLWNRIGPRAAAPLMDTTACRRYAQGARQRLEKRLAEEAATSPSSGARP

[7] = target: T1, Metallo-beta-lactamase AIM-1 (Pseudomonas aeruginosa); assay: Uncompetitive inhibition of Pseudomonas aeruginosa recombinant AIM1 expressed in Escherichia coli BL21(DE3) using cefuroxime as substrate by UV/Vis multi-plate spectrophotometric method
[8] = target: Metallo-beta-lactamase type 2 (Aeromonas hydrophila) (UniProt P26918); assay: Competitive inhibition of Aeromonas hydrophila recombinant CphA expressed in Escherichia coli BL21(DE3) using meropenem as substrate by UV/Vis multi-plate spectrophotometric method
[9] = tested on: Escherichia coli; assay: Growth inhibition of Escherichia coli BL21(DE3) expressing Pseudomonas aeruginosa AIM1; type: organism-based; conditions: in vivo
[10] = target: Metallo-beta-lactamase type 2 (Aeromonas hydrophila) (UniProt P26918); assay: Uncompetitive inhibition of Aeromonas hydrophila recombinant CphA expressed in Escherichia coli BL21(DE3) using meropenem as substrate by UV/Vis multi-plate spectrophotometric method
[11] = target: Metallo-beta-lactamase type 2 (Aeromonas hydrophila) (UniProt P26918); assay: Inhibition of Aeromonas hydrophila CphA expressed in Escherichia coli BL21(DE3) assessed as decrease in meropenem MIC at 30 uM after overnight incubation relative to control; how it was run: as §1
[12] = tested on: Bacteria; assay: Uncompetitive inhibition of bacterial IMP1 using CENTA as substrate by UV/Vis multi-plate spectrophotometric method
[13] = target: T1, Metallo-beta-lactamase AIM-1 (Pseudomonas aeruginosa); assay: Competitive inhibition of Pseudomonas aeruginosa recombinant AIM1 expressed in Escherichia coli BL21(DE3) using cefuroxime as substrate by UV/Vis multi-plate spectrophotometric method
[14] = target: T1, Metallo-beta-lactamase AIM-1 (Pseudomonas aeruginosa); assay: Inhibition of Pseudomonas aeruginosa recombinant AIM1 expressed in Escherichia coli BL21(DE3) assessed as potentiation of meropenem-mediated antibacterial activity by measuring meropenem MIC at 30 uM after overnight incubation (reference value: 2 ug/ml); how it was run: as §1
[15] = tested on: Bacteria; assay: Inhibition of bacterial IMP1 expressed in Escherichia coli BL21(DE3) assessed as potentiation of meropenem-mediated antibacterial activity by measuring meropenem MIC at 30 uM after overnight incubation (reference value: 1 ug/ml); how it was run: as §1
[16] = target: Metallo-beta-lactamase type 2 (Aeromonas hydrophila) (UniProt P26918); assay: Inhibition of Aeromonas hydrophila CphA expressed in Escherichia coli BL21(DE3) assessed as potentiation of meropenem-mediated antibacterial activity by measuring meropenem MIC at 30 uM after overnight incubation (reference value: 1 ug/ml); how it was run: as §1
[17] = Drug metabolism assessed as bacterial IMP1-mediated N-(1-Benzyl-3-cyano-4,5-diphenyl-1H-pyrrol-2-yl)benzamide formation by ESI-MS method; type: ADME; conditions: bacteria

Chain of Metallo-beta-lactamase type 2 (Aeromonas hydrophila) (P26918 whole entry): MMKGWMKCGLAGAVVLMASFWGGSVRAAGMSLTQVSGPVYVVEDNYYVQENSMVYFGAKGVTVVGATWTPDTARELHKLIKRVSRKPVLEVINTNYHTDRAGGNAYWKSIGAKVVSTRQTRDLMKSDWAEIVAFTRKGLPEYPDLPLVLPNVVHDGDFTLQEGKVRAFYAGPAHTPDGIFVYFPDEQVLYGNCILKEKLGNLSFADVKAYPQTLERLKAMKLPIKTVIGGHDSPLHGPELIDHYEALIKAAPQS

N#Cc1c(-c2ccccc2)c(-c2ccccc2)n(Cc2ccccc2)c1NC(=O)c1ccccc1
growth inhibition (GI) [1]: Non-Toxic
inhibition [2]: 50.9%
Kic [3]: 10.7 µM
fold change (FC) [4]: 20
growth inhibition (GI) [5]: Non-Toxic
fold change (FC) [6]: 20
Kiuc [7]: 13 µM
Kic [8]: 11 µM
growth inhibition (GI) [9]: Non-Toxic
Kiuc [10]: 9 µM
fold change (FC) [11]: 40
Kiuc [12]: 4.3 µM
Kic [13]: 1.6 µM

COc1ccc(Cn2c(N)c(C#N)c(-c3ccccc3)c2-c2ccccc2)cc1
inhibition [2]: 20.1%

CCCC(=O)Nc1c(C#N)c(-c2ccccc2)c(-c2ccccc2)n1Cc1ccccc1
inhibition [2]: 21%

N#Cc1c(N)[nH]c(-c2ccccc2)c1-c1ccccc1
inhibition [2]: 12%

N#Cc1c(-c2ccccc2)c(-c2ccccc2)n(-c2ccccc2)c1N
inhibition [2]: 0%

Cc1cc(C)cc(C(=O)N(C(=O)c2cc(C)cc(C)c2)c2c(C#N)c(-c3ccccc3)c(-c3ccccc3)n2Cc2ccccc2)c1
inhibition [2]: 13.3%

NC(=O)c1c(-c2ccccc2)c(-c2ccccc2)n(Cc2ccccc2)c1N
inhibition [2]: 0%

N#Cc1c(-c2ccccc2)c(-c2ccccc2)n(CCc2ccccc2)c1N
inhibition [2]: 4.8%

CC(=O)N(C(C)=O)c1c(C#N)c(-c2ccccc2)c(-c2ccccc2)n1Cc1ccccc1
inhibition [2]: 18.6%

N#Cc1c(-c2ccccc2)c(-c2ccccc2)n(Cc2ccccc2)c1NC(=O)c1ccc([N+](=O)[O-])cc1
growth inhibition (GI) [1]: Non-Toxic
inhibition [2]: 36.9%
Kic [3]: 1.24 µM
growth inhibition (GI) [5]: Non-Toxic
Kiuc [7]: 47 µM
MIC [14]: 0.5 µg/mL
MIC [15]: 0.25 µg/mL
growth inhibition (GI) [9]: Non-Toxic
MIC [16]: 0.75 µg/mL
Kic [13]: 10.9 µM

CCCCCCCCCCCCCC(=O)N(C(=O)CCCCCCCCCCCCC)c1c(C#N)c(-c2ccccc2)c(-c2ccccc2)n1Cc1ccccc1
inhibition [2]: 14.3%

Cc1cc(C)cc(C(=O)Nc2c(C#N)c(-c3ccccc3)c(-c3ccccc3)n2Cc2ccccc2)c1
inhibition [2]: 32.3%
Kic [3]: 20.2 µM
Kiuc [12]: 7.8 µM

N#Cc1c(-c2ccccc2)c(-c2ccccc2)n(Cc2ccccc2)c1N(C(=O)c1ccccc1)C(=O)c1ccccc1
inhibition [2]: 48%
Kic [3]: 468 µM
Drug metabolism [17]: Metabolite_Notdetected
Kiuc [12]: 55 µM

CCCCCCCCCCCCCC(=O)Nc1c(C#N)c(-c2ccccc2)c(-c2ccccc2)n1Cc1ccccc1
inhibition [2]: 8.2%

N#Cc1c(-c2ccccc2)c(-c2ccccc2)n(CCCCc2ccccc2)c1N
inhibition [2]: 8.7%

N#Cc1c(-c2ccccc2)c(-c2ccccc2)n(Cc2ccccc2)c1N1C(=O)c2ccccc2C1=O
inhibition [2]: 20.3%

N#Cc1c(-c2ccccc2)c(-c2ccccc2)n(Cc2ccccc2)c1NC(=O)C1CCCCC1
inhibition [2]: 23.3%

N#Cc1c(-c2ccco2)c(-c2ccco2)n(Cc2ccccc2)c1N
inhibition [2]: 23.2%

N#Cc1c(-c2ccccc2)c(-c2ccccc2)n(Cc2ccccc2)c1NC(=O)c1ccc(C(=O)c2ccccc2)cc1
growth inhibition (GI) [1]: Non-Toxic
inhibition [2]: 44.3%
growth inhibition (GI) [5]: Non-Toxic
MIC [14]: 0.75 µg/mL
MIC [15]: 0.5 µg/mL
Kic [8]: 872 µM
growth inhibition (GI) [9]: Non-Toxic
Kiuc [10]: 161 µM
Kiuc [12]: 1.52 µM
MIC [16]: 0.75 µg/mL

Nc1c(-c2nnn[nH]2)c(-c2ccccc2)c(-c2ccccc2)n1Cc1ccccc1
inhibition [2]: 8.7%

N#Cc1c(-c2ccccc2)c(-c2ccccc2)n(Cc2ccccc2)c1N
growth inhibition (GI) [1]: Non-Toxic
inhibition [2]: 26%
Kic [3]: 21 µM
growth inhibition (GI) [5]: Non-Toxic
Kiuc [7]: 12.5 µM
MIC [14]: 0.25 µg/mL
MIC [15]: 0.5 µg/mL
Kic [8]: 52 µM
growth inhibition (GI) [9]: Non-Toxic
Kiuc [10]: 5.5 µM
MIC [16]: 0.047 µg/mL
Kic [13]: 2.2 µM

CCCC(=O)N(C(=O)CCC)c1c(C#N)c(-c2ccccc2)c(-c2ccccc2)n1Cc1ccccc1
inhibition [2]: 17.1%

N#Cc1c(-c2ccccc2)c(-c2ccccc2)n(Cc2ccccc2)c1NC(=O)c1cccc([N+](=O)[O-])c1
inhibition [2]: 48.7%
Kic [3]: 23.7 µM
Kiuc [12]: 3.3 µM

Cc1c(C#N)c(N)n(Cc2ccccc2)c1C
inhibition [2]: 2.3%

N#Cc1c(-c2ccccc2)c(-c2ccccc2)n(CCCc2ccccc2)c1N
inhibition [2]: 4.1%

CC(=O)Nc1c(C#N)c(-c2ccccc2)c(-c2ccccc2)n1Cc1ccccc1
inhibition [2]: 16.1%

N#Cc1c(-c2ccccc2)c(-c2ccccc2)n(Cc2ccccc2)c1N(C(=O)c1ccc([N+](=O)[O-])cc1)C(=O)c1ccc([N+](=O)[O-])cc1
inhibition [2]: 20.2%
